Test results taken from ChEMBL document CHEMBL1155470, “Colloid formation by drugs in simulated intestinal fluid” (J Med Chem, 2010).
Where a name gives a salt, the structure may show the parent alone. Each block holds one molecule with its values, some of them ahead of it. Calls of active or inactive are those of the source. No cut-off for these calls is given here.

Assays:
[1] = target: T1, Cruzipain (Trypanosoma cruzi, UniProt P25779); assay: Inhibition of Trypanosoma cruzi cruzaine preincubated for 5 mins before substrate addition by fluorescence assay in presence of 0.01% Triton X-100
T1 sequence (P25779 whole entry): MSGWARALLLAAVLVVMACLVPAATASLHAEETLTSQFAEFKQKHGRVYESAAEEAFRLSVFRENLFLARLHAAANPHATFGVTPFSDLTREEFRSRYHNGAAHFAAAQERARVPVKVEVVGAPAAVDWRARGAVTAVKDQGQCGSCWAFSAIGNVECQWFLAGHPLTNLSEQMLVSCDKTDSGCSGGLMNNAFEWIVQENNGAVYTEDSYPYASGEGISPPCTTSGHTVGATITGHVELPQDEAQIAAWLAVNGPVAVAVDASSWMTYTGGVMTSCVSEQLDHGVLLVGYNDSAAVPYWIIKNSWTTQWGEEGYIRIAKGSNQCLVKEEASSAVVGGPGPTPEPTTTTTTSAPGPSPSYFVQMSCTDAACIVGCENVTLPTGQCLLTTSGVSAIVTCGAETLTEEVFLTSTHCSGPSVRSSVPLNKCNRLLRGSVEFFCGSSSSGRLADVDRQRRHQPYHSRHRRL

[2] = target: T1, Cruzipain; assay: Inhibition of Trypanosoma cruzi cruzaine preincubated for 5 mins before substrate addition by fluorescence assay in absence of Triton X-100
[3] = Colloidal aggregation in fed state simulated intestinal fluid assessed as colloid radius at 100 uM by dynamic light scattering assay in presence of 1% DMSO; assay type: physicochemical; conditions: simulated gi fluid
How it was run: (§1)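 Concentrated DMSO stocks diluted into filtered FeSSIF: blank FeSSIF plus 15 mM sodium taurocholate and 3.75 mM lecithin, dissolved at 37 °C. Final DMSO 1% unless otherwise noted. Particle size by dynamic light scattering at 826.6 nm, detector at 90°, 100% laser power. Values are averages of three or more independent measurements at room temperature.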

[4] = Colloidal aggregation in fed state simulated intestinal fluid assessed as percent of drug in fraction after centrifugation by UV-visible spectrophotometry in presence of 3% DMSO; conditions: simulated gi fluid
[5] = Colloidal aggregation in fed state simulated intestinal fluid assessed as colloid radius at 20 uM by dynamic light scattering assay in presence of 1% DMSO; assay type: physicochemical; conditions: simulated gi fluid; how it was run: as §1
[6] = Colloidal aggregation in fed state simulated intestinal fluid assessed as colloid radius at 2.5 uM by dynamic light scattering assay in presence of 1% DMSO; assay type: physicochemical; conditions: simulated gi fluid; how it was run: as §1
[7] = Aggregation-based binding affinity to beta-lactamase AmpC at 200 uM in fed state simulated intestinal fluid after 30 mins by silver staining in presence of 2% DMSO
How it was run: (§2)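 Cosedimentation in FeSSIF, with and without 2 μg AmpC β-lactamase added per sample. Samples centrifuged at 16000g for 30 min at room temperature. Supernatant removed completely; pellets resuspended in DMSO plus 50 mM KPi pH 7.0 and run on SDS-PAGE. Protein detected by silver staining. Drug-only pellets included as background controls.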

[8] = Binding affinity to beta-lactamase AmpC at 200 uM after 30 mins by SDS-PAGE; how it was run: as §2
[9] = Colloidal aggregation in fed state simulated intestinal fluid by dynamic light scattering-based beads autocorrelation assay in presence of 1% DMSO; assay type: physicochemical; conditions: simulated gi fluid
How it was run: (§3)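 FeSSIF samples examined by DLS (826.6 nm laser, 90° detector, room temperature), comparing autocorrelation curves with blank FeSSIF. The micelle background was checked with 200 nm calibration beads diluted in FeSSIF. Drug samples were made by diluting DMSO stocks into filtered FeSSIF (15 mM taurocholate, 3.75 mM lecithin).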

[10] = Colloidal aggregation in phosphate buffer at 50 uM by transmission electron microscopy in presence of 0.5% DMSO; assay type: physicochemical
How it was run: (§4)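 Drug DMSO stocks diluted into 50 mM phosphate buffer. Samples adsorbed ~30 s onto glow-discharged formvar/carbon-coated copper grids and negatively stained with 2% ammonium molybdate. Imaged by transmission electron microscopy at 80 kV, standard magnification 25 000.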

[11] = Colloidal aggregation in fed state simulated intestinal fluid at 100 uM by transmission electron microscopy in presence of 1% DMSO; assay type: physicochemical; conditions: simulated gi fluid
How it was run: (§5)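 Drug DMSO stocks diluted into FeSSIF. Samples adsorbed ~30 s onto glow-discharged formvar/carbon-coated copper grids and negatively stained with 2% ammonium molybdate. Viewed by transmission electron microscopy at 80 kV, standard magnification 25 000, calibrated with catalase crystals and ferritin.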

[12] = Colloidal aggregation in fed state simulated intestinal fluid at 600 uM by dynamic light scattering-based beads autocorrelation assay in presence of 6% DMSO; assay type: physicochemical; conditions: simulated gi fluid; how it was run: as §3
[13] = Colloidal aggregation in fed state simulated intestinal fluid by dynamic light scattering assay in presence of 6% DMSO; assay type: physicochemical; conditions: simulated gi fluid; how it was run: as §1
[14] = Colloidal aggregation in fed state simulated intestinal fluid assessed as colloid radius at 600 uM by dynamic light scattering assay in presence of 6% DMSO; conditions: simulated gi fluid
[15] = Colloidal aggregation in fed state simulated intestinal fluid assessed as colloid radius at 10 uM by dynamic light scattering assay in presence of 1% DMSO; conditions: simulated gi fluid
[16] = Aggregation-based binding affinity to beta-lactamase AmpC at 700 uM in fed state simulated intestinal fluid after 30 mins by silver staining in presence of 3% DMSO; how it was run: as §2
[17] = Colloidal aggregation in phosphate buffer at 200 uM by transmission electron microscopy in presence of 0.2% DMSO; assay type: physicochemical; how it was run: as §4
[18] = Colloidal aggregation in fed state simulated intestinal fluid by dynamic light scattering assay in presence of 0.5% DMSO; assay type: physicochemical; conditions: simulated gi fluid; how it was run: as §1
[19] = Colloidal aggregation in fed state simulated intestinal fluid at 700 uM by transmission electron microscopy in presence of 3% DMSO; assay type: physicochemical; conditions: simulated gi fluid; how it was run: as §5
[20] = Colloidal aggregation in fed state simulated intestinal fluid by dynamic light scattering assay in presence of 3% DMSO; assay type: physicochemical; conditions: simulated gi fluid; how it was run: as §1
[21] = Colloidal aggregation in fed state simulated intestinal fluid assessed as colloid radius at 600 uM by dynamic light scattering assay in presence of 3% DMSO; assay type: physicochemical; conditions: simulated gi fluid; how it was run: as §1
[22] = Binding affinity to beta-lactamase AmpC at 700 uM after 30 mins by SDS-PAGE; how it was run: as §2
[23] = Colloidal aggregation in fed state simulated intestinal fluid by dynamic light scattering assay in presence of 0.6% DMSO; assay type: physicochemical; conditions: simulated gi fluid; how it was run: as §1
[24] = Colloidal aggregation in fed state simulated intestinal fluid assessed as colloid radius at 120 uM by dynamic light scattering assay in presence of 1% DMSO; assay type: physicochemical; conditions: simulated gi fluid; how it was run: as §1
[25] = Colloidal aggregation in fed state simulated intestinal fluid assessed as colloid radius at 20 uM by dynamic light scattering assay in presence of 0.2% DMSO; assay type: physicochemical; conditions: simulated gi fluid; how it was run: as §1
[26] = Colloidal aggregation in fed state simulated intestinal fluid by dynamic light scattering assay in presence of 0.2% DMSO; assay type: physicochemical; conditions: simulated gi fluid; how it was run: as §1
[27] = Colloidal aggregation in fed state simulated intestinal fluid assessed as colloid radius at 5 uM by dynamic light scattering assay in presence of 1% DMSO; assay type: physicochemical; conditions: simulated gi fluid; how it was run: as §1
[28] = Colloidal aggregation in fed state simulated intestinal fluid by dynamic light scattering assay in presence of 0.25% DMSO; assay type: physicochemical; conditions: simulated gi fluid; how it was run: as §1
[29] = Colloidal aggregation in fed state simulated intestinal fluid by dynamic light scattering assay in presence of 2.75% DMSO; assay type: physicochemical; conditions: simulated gi fluid; how it was run: as §1
[30] = Colloidal aggregation in fed state simulated intestinal fluid assessed as colloid radius at 550 uM by dynamic light scattering assay in presence of 2.75% DMSO; conditions: simulated gi fluid
[31] = Colloidal aggregation in fed state simulated intestinal fluid assessed as colloid radius at 50 uM by dynamic light scattering assay in presence of 1% DMSO; assay type: physicochemical; conditions: simulated gi fluid; how it was run: as §1
[32] = Colloidal aggregation in fed state simulated intestinal fluid at 550 uM by dynamic light scattering-based beads autocorrelation assay in presence of 2.75% DMSO; assay type: physicochemical; conditions: simulated gi fluid; how it was run: as §3
[33] = Colloidal aggregation in fed state simulated intestinal fluid at 200 uM by transmission electron microscopy in presence of 1% DMSO; assay type: physicochemical; conditions: simulated gi fluid; how it was run: as §5
[34] = Colloidal aggregation in fed state simulated intestinal fluid by dynamic light scattering assay in presence of 0.75% DMSO; assay type: physicochemical; conditions: simulated gi fluid; how it was run: as §1
[35] = Colloidal aggregation in fed state simulated intestinal fluid assessed as colloid radius at 150 uM by dynamic light scattering assay in presence of 0.75% DMSO; assay type: physicochemical; conditions: simulated gi fluid; how it was run: as §1
[36] = Colloidal aggregation in phosphate buffer at 100 uM by transmission electron microscopy in presence of 0.2% DMSO; assay type: physicochemical; how it was run: as §4

SMILES: CCCCc1oc2ccccc2c1C(=O)c1cc(I)c(OCCN(CC)CC)c(I)c1 [AMIODARONE HYDROCHLORIDE]
IC50 [1]: 206 µM
IC50 [2]: 4 µM

SMILES: Cc1ccc(NC(=O)c2ccc(CN3CCN(C)CC3)cc2)cc1Nc1nccc(-c2cccnc2)n1 [IMATINIB]
IC50 [1]: 297 µM
IC50 [2]: 207 µM
Activity [3]: 118.4 nm

SMILES: Cc1ccc(-c2cc(C(F)(F)F)nn2-c2ccc(S(N)(=O)=O)cc2)cc1 [CELECOXIB]
Activity [23]: 120 µM
IC50 [1]: > 400 µM
Activity [24]: 161.8 nm
IC50 [2]: 126 µM

SMILES: CC(C)=CCC/C(C)=C/CC/C(C)=C/CC/C(C)=C/CC1=C(C)C(=O)c2ccccc2C1=O [MENATETRENONE]
Activity [25]: 36.8 nm
IC50 [1]: > 200 µM
Activity [9]: Active
IC50 [2]: 18 µM
Activity [26]: 20 µM
Activity [27]: 72.5 nm

SMILES: CN(C)c1ccc2nc3ccc(N(C)C)cc3[s+]c2c1.[Cl-] [METHYLENE BLUE ANHYDROUS]
Activity [33]: Active
Activity [5]: 95.9 nm
Activity [9]: Active
Activity [34]: 150 µM
Activity [35]: 52.6 nm
Activity [36]: Active

Continued, values first:

Percent of drug in fraction [4]: 6.9%
Activity [5]: 64.5 nm
Activity [6]: 138.1 nm
IC50 [1]: > 200 µM
Activity [7]: Active
Activity [8]: inactive
Activity [9]: Active
IC50 [2]: 3 µM
Activity [10]: Active
Activity [11]: Active
SMILES: CCC(C)n1ncn(-c2ccc(N3CCN(c4ccc(OCC5COC(Cn6cncn6)(c6ccc(Cl)cc6Cl)O5)cc4)CC3)cc2)c1=O (stereo unspecified) [ITRACONAZOLE]

Activity [12]: Active
Activity [13]: 600 µM
IC50 [1]: 40 µM
Activity [14]: 103.7 nm
IC50 [2]: 6 µM
Activity [15]: 356.1 nm
SMILES: CC(C)/N=c1\cc2n(-c3ccc(Cl)cc3)c3ccccc3nc-2cc1Nc1ccc(Cl)cc1 [CLOFAZIMINE]

Activity [16]: Active
Activity [17]: Active
Activity [18]: 100 µM
IC50 [1]: > 200 µM
Activity [19]: Active
Activity [9]: Active
IC50 [2]: 122 µM
Activity [3]: 195.1 nm
Activity [20]: 600 µM
Activity [21]: 62.8 nm
Activity [22]: inactive
SMILES: CC(C)Nc1cccnc1N1CCN(C(=O)c2cc3cc(NS(C)(=O)=O)ccc3[nH]2)CC1.CS(=O)(=O)O [DELAVIRDINE MESYLATE]

IC50 [1]: > 200 µM
IC50 [2]: 15 µM
Activity [15]: 93 nm
SMILES: CSc1nc2cc(Cl)c(Oc3cccc(Cl)c3Cl)cc2[nH]1 [TRICLABENDAZOLE]

Activity [28]: 50 µM
IC50 [1]: 168 µM
Activity [29]: 550 µM
Activity [30]: 50.1 nm
IC50 [2]: 42 µM
Activity [31]: 38.8 nm
Activity [32]: Active
SMILES: CCOc1nc2cccc(C(=O)OC(C)OC(=O)OC3CCCCC3)c2n1Cc1ccc(-c2ccccc2-c2nnn[nH]2)cc1 (stereo unspecified) [CANDESARTAN CILEXETIL]

IC50 [1]: 68 µM
IC50 [2]: 7 µM
Activity [31]: 1167.7 nm
SMILES: O=C(Nc1cccc2c(=O)cc(-c3nnn[nH]3)oc12)c1ccc(OCCCCc2ccccc2)cc1
